How the values were obtained:
[1] = Cytotoxicity against mouse ScGT1 cells assessed as cell viability at 1 uM after 5 days by calcein-AM assay; assay type: cell-based; conditions: read-out: Activity
Method in brief: (§1)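 ScGT1 cells in DMEM with 10% FBS were plated at 25000 cells/well. Compounds were dissolved in DMSO, diluted in PBS and added at 10 nM–10 μM. Cells were incubated 5 days at 37 °C, 5% CO2. Viability was read by calcein-AM fluorescence as average percent viable cells versus untreated control. Values are mean of three experiments with SD.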

[2] = tested on: ScGT1; test: Antiprion activity against scrapie prion protein-infected mouse ScGT1 cells assessed as accumulation of PrPSc at 1 uM after 5 days by Western blotting; assay type: cell-based
Method in brief: (§2)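 ScGT1 cells in DMEM with 10% FBS were split 1:10 into Petri dishes and grown 2 days at 37 °C, 5% CO2. Non-toxic compound concentrations (10 nM–2 μM) were then added. After 5 days, cell proteins were extracted, quantified, proteinase K-digested and western-blotted. PK-resistant PrPSc was quantified by densitometry. EC50 is half-maximal inhibition. Values are mean of three experiments with SD.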

[3] = tested on: ScGT1; test: Antiprion activity against scrapie prion protein-infected mouse ScGT1 cells assessed as accumulation of PrPSc at 0.2 uM after 5 days by Western blotting; assay type: cell-based; method in brief: as §2
[4] = Cytotoxicity against mouse ScGT1 cells assessed as cell viability at 0.2 uM after 5 days by calcein-AM assay; assay type: cell-based; conditions: read-out: Activity; method in brief: as §1
[5] = Cytotoxicity against mouse ScGT1 cells assessed as cell viability at EC50 after 5 days by calcein-AM assay; assay type: cell-based; conditions: read-out: INH; method in brief: as §1
[6] = Antiprion activity against scrapie prion protein-infected mouse ScGT1 cells assessed as accumulation of PrPSc after 5 days by Western blotting; assay type: cell-based; conditions: ScGT1, 120 h; method in brief: as §2
[7] = Antioxidant activity in mouse ScGT1 cells assessed as inhibition of ROS formation at 1 uM after 3 hrs by TBARS assay; assay type: functional; conditions: ScGT1, 3 h
Method in brief: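 ScGT1 cells were treated at 1 μM, and lipid hydroperoxides and aldehydes were measured by the TBARS assay. Results are expressed as average percent TBARS of treated cells versus untreated cells. A water-soluble vitamin E derivative served as positive control. Values are mean ± SD, n = 3.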

[8] = Inhibition of scrapie prion protein-mediated lag phase prion fibril formation after 72 hrs by amyloid seeding assay
Method in brief: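 In vitro amyloid seeding assay of recombinant PrP fibril formation, with compounds at 2 μM. The read-out is lag phase in hours, compared against an untreated control. Significance was tested by Student's t-test, n = 4.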

Compound | viability at 120 h, 1 µM [1] [%] | inhibition [2] [%] | inhibition [3] [%] | viability at 120 h, 0.2 µM [4] [%] | viability at 120 h [5] [%] | EC50 [6] [µM] | inhibition at 1 µM [7] [%] | TIME [8] [h]
O=C1C=C(NCCCNc2ccnc3cc(Cl)ccc23)C(=O)c2ccccc21 | 94.3 | 2.9 |  |  |  |  |  | 
COc1ccc2nc3cc(Cl)ccc3c(NCCNC3=CC(=O)C(NCCNc4c5ccc(Cl)cc5nc5ccc(OC)cc45)=CC3=O)c2c1 | 18.2 |  | 3.1 | 80.1 |  |  |  | 
COc1ccc2nc3cc(Cl)ccc3c(NCCCNCCCNC3=CC(=O)C(NCCCNCCCNc4c5ccc(Cl)cc5nc5ccc(OC)cc45)=CC3=O)c2c1 | 1.5 |  | 5.4 | 65.8 |  |  |  | 
O=C1C=C(NCCNc2c3c(nc4ccccc24)CCCC3)C(=O)C=C1NCCNc1c2c(nc3ccccc13)CCCC2 | 108 | 7.1 |  |  |  |  |  | 
O=C1C=C(NCCCNc2ccnc3cc(Cl)ccc23)C(=O)C=C1NCCCNc1ccnc2cc(Cl)ccc12 | 100 | 85.5 |  |  | 99.6 | 0.73 | 83 | 53
COc1ccc2nccc(NCCCNC3=CC(=O)C(NCCCNc4ccnc5ccc(OC)cc45)=CC3=O)c2c1 | 87.2 | 4.7 |  |  |  |  |  | 
O=C1C=C(NCCCNCCCNc2ccnc3cc(Cl)ccc23)C(=O)C=C1NCCCNCCCNc1ccnc2cc(Cl)ccc12 | 105 | 49.1 |  |  | 91.3 | 1.2 | 83 | 40
COc1ccc2nc3cc(Cl)ccc3c(NCCCN3CCN(CCCNc4c5ccc(Cl)cc5nc5ccc(OC)cc45)CC3)c2c1 | 75.6 | 102 |  |  | 92.4 | 0.32 | 93 | 55
O=C1C=C(NCCCNc2c3c(nc4cc(Cl)ccc24)CCCC3)C(=O)C=C1NCCCNc1c2c(nc3cc(Cl)ccc13)CCCC2 | 78.6 | 105 |  |  | 102 | 0.17 | 69 | 57
Cc1c(C)c2c(c(C)c1O)CCC(C)(C(=O)O)O2 (configuration not stated) [TROLOX] |  |  |  |  |  |  | 71 | 
O=C1C=C(NCCCNCCCNc2c3c(nc4ccccc24)CCCC3)C(=O)C=C1NCCCNCCCNc1c2c(nc3ccccc13)CCCC2 | 95.4 | 3.4 |  |  |  |  |  | 
O=C1C=C(NCCNc2ccnc3cc(Cl)ccc23)C(=O)C=C1NCCNc1ccnc2cc(Cl)ccc12 | 115 | 6.2 |  |  |  |  |  | 
COc1ccc2nc3cc(Cl)ccc3c(NCCCNC3=CC(=O)C(NCCCNc4c5ccc(Cl)cc5nc5ccc(OC)cc45)=CC3=O)c2c1 | 65.5 | 89.7 |  |  | 75.2 | 0.68 | 83 | 45
